Reference: the M2OR odorant receptor database

What was measured:
Details in all cases: stereoisomer not certain
OR6C76 (Homo sapiens) = OR6C76 (Homo sapiens) (UniProt A6NM76)
How it was run: (§1)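 Each entry records the cell line, G-protein, co-transfected protein and tags used. Methods varied with the source, often transient luciferase assays in mammalian cell lines. A receptor–molecule pair is called responsive (active) if the original authors judged its signal statistically different from baseline and non-responsive (inactive) otherwise.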

OR6F1 (Homo sapiens) = OR6F1 (Homo sapiens) (UniProt Q8NGZ6)
How it was run: as §1

OR6J1 (Homo sapiens) [1] = target: OR6J1 (Homo sapiens) (UniProt Q8NGC5)
How it was run: as §1
Target sequence in this assay (Q8NGC5 whole entry S250P): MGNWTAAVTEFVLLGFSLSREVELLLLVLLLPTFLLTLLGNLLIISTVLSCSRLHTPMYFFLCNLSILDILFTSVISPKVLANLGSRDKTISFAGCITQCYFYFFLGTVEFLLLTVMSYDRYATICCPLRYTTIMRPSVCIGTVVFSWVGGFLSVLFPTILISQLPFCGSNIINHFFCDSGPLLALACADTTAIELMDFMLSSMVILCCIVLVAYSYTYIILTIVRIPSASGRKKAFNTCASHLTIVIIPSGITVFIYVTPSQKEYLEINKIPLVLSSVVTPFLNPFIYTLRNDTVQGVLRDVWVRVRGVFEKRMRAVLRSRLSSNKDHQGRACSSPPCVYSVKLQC

OR6K2 (Homo sapiens) = OR6K2 (Homo sapiens) (UniProt Q8NGY2)
How it was run: as §1

OR6K3 (Homo sapiens) = OR6K3 (Homo sapiens) (UniProt Q8NGY3)
How it was run: as §1

OR6K6 (Homo sapiens) = OR6K6 (Homo sapiens) (UniProt Q8NGW6)
How it was run: as §1

OR6M1 (Homo sapiens) = OR6M1 (Homo sapiens) (UniProt Q8NGM8)
How it was run: as §1

OR6N1 (Homo sapiens) = OR6N1 (Homo sapiens) (UniProt Q8NGY5)
How it was run: as §1

OR6N2 (Homo sapiens) = OR6N2 (Homo sapiens) (UniProt Q8NGY6)
How it was run: as §1

OR6P1 (Homo sapiens) = target: T1, OR6P1 (Homo sapiens) (UniProt Q8NGX9)
T1 sequence (whole entry): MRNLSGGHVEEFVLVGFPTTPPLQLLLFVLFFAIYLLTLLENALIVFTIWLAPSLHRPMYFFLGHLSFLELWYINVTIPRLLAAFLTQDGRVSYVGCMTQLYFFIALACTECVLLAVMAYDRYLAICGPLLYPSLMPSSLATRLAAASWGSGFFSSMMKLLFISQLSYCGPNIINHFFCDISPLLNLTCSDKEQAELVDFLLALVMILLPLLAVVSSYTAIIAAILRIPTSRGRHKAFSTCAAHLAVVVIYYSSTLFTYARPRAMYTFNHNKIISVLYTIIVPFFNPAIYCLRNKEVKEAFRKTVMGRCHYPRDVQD
How it was run: as §1

OR6Q1 (Homo sapiens) = OR6Q1 (Homo sapiens) (UniProt Q8NGQ2)
How it was run: as §1

OR6S1 (Homo sapiens) = OR6S1 (Homo sapiens) (UniProt Q8NH40)
How it was run: as §1

OR6T1 (Homo sapiens) = OR6T1 (Homo sapiens) (UniProt Q8NGN1)
How it was run: as §1

OR6V1 (Homo sapiens) = OR6V1 (Homo sapiens) (UniProt Q8N148)
How it was run: as §1

OR6J1 (Homo sapiens) [2] = target: OR6J1 (Homo sapiens) (UniProt Q8NGC5); remark: listed apart in the source
How it was run: as §1
Target sequence in this assay (Q8NGC5 whole entry): as the sequence (Q8NGC5 whole entry S250P) above, with P250S counted along it

OR6K3 = system: OR6K3
How it was run: as §1

OR6M1 R224C = system: OR6M1 R224C
How it was run: as §1

OR6M1 T276K = system: OR6M1 T276K
How it was run: as §1

OR6S1 T42I V156I = system: OR6S1 T42I V156I
How it was run: as §1

OR6T1 N2D = system: OR6T1 N2D
How it was run: as §1

Sequence of OR6S1 (Homo sapiens) (Q8NH40 whole entry): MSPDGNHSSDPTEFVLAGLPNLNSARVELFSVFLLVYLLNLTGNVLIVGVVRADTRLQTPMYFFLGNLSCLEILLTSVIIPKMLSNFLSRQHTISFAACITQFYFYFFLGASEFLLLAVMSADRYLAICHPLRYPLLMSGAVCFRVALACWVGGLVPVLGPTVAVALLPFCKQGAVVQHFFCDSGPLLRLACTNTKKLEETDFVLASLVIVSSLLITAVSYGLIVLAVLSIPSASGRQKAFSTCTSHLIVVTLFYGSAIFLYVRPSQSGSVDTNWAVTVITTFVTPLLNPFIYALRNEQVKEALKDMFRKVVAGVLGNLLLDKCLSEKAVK
Sequence of OR6N2 (Homo sapiens) (Q8NGY6 whole entry): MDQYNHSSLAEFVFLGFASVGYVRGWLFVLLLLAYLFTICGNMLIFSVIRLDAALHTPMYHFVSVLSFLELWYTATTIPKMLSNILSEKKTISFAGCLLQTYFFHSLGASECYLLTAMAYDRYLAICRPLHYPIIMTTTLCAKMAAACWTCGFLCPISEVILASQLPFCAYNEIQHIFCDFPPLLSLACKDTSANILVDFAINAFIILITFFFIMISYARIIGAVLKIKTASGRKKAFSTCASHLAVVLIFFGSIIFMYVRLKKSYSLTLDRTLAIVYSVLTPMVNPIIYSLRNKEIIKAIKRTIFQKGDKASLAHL
Sequence of OR6F1 (Homo sapiens) (Q8NGZ6 whole entry): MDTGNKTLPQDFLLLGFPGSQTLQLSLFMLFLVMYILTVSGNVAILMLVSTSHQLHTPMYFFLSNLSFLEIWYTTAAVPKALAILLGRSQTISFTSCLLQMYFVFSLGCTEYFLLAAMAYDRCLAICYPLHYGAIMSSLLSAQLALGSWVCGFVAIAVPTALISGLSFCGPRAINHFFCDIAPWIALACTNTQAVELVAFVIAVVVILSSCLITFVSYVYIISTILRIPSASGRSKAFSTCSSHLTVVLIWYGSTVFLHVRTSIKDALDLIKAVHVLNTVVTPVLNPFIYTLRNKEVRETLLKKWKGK
Sequence of OR6T1 (Homo sapiens) (Q8NGN1 whole entry): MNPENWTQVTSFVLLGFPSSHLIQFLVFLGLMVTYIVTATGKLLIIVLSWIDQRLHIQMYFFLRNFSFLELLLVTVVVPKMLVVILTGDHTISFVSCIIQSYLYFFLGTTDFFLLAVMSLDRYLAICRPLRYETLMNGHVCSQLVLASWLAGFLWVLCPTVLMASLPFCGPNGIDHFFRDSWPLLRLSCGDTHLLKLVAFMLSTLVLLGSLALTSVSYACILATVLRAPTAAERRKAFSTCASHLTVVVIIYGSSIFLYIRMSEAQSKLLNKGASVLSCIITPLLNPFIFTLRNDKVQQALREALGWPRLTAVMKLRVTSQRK
Sequence of OR6M1 (Homo sapiens) (Q8NGM8 whole entry): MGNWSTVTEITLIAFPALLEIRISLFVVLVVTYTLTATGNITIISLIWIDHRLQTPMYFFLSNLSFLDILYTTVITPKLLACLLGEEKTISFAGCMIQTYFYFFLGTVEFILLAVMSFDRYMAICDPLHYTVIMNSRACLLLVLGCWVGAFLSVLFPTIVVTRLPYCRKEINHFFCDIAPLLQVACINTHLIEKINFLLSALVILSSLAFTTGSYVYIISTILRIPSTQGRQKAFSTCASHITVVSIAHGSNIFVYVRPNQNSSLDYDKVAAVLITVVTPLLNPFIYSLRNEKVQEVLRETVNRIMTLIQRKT
Sequence of OR6V1 (Homo sapiens) (Q8N148 whole entry): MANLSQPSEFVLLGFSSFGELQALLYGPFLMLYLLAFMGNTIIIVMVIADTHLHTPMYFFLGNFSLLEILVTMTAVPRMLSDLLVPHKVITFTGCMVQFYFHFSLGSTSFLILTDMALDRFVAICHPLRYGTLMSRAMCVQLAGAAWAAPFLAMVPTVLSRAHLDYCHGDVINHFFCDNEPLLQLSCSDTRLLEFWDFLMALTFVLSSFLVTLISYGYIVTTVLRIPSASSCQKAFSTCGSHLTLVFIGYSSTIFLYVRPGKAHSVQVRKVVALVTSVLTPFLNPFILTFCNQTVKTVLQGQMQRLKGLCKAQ
Sequence of OR6Q1 (Homo sapiens) (Q8NGQ2 whole entry): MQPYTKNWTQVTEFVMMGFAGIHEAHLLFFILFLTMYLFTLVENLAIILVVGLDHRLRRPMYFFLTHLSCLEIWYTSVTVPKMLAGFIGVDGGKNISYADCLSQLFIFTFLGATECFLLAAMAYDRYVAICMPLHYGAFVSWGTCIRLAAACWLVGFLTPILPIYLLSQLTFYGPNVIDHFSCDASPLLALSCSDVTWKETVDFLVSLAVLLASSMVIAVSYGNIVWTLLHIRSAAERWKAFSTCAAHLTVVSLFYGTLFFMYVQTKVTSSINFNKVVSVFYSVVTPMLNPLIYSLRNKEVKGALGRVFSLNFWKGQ
Sequence of OR6K2 (Homo sapiens) (Q8NGY2 whole entry): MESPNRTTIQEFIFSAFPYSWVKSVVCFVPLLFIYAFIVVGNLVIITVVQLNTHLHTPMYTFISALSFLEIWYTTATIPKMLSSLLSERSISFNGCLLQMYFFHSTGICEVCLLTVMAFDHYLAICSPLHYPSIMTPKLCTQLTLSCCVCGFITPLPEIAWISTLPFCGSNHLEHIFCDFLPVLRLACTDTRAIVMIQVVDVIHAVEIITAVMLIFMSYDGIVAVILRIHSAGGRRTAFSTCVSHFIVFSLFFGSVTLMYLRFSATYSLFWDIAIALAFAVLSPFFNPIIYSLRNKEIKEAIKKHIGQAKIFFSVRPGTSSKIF
Sequence of OR6N1 (Homo sapiens) (Q8NGY5 whole entry): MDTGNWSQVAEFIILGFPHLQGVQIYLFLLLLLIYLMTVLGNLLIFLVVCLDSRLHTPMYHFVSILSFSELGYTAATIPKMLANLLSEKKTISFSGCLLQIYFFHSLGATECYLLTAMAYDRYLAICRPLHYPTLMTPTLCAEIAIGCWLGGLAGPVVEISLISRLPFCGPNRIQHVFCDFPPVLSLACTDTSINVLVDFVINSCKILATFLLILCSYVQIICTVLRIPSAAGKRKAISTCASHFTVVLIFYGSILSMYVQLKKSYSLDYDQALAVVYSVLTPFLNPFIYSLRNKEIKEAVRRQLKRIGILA
Sequence of OR6C76 (Homo sapiens) (A6NM76 whole entry): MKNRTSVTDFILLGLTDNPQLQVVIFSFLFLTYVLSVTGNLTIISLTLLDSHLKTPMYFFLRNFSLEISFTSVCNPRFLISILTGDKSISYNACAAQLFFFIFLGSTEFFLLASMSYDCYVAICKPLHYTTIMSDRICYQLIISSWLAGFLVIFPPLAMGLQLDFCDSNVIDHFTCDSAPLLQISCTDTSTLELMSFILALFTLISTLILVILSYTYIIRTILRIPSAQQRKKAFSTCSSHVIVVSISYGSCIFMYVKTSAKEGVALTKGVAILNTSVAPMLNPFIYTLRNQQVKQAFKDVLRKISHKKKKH
Sequence of OR6K6 (Homo sapiens) (Q8NGW6 whole entry): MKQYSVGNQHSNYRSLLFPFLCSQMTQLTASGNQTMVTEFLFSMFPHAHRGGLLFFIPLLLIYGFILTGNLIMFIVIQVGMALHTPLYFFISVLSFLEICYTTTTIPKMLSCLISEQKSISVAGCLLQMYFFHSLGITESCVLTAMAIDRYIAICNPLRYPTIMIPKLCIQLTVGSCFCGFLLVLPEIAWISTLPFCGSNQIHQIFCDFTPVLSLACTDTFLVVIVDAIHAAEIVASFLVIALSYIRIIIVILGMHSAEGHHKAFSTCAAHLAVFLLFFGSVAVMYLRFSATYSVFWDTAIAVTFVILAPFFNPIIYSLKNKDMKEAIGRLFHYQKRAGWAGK
Sequence of OR6K3 (as listed by the source): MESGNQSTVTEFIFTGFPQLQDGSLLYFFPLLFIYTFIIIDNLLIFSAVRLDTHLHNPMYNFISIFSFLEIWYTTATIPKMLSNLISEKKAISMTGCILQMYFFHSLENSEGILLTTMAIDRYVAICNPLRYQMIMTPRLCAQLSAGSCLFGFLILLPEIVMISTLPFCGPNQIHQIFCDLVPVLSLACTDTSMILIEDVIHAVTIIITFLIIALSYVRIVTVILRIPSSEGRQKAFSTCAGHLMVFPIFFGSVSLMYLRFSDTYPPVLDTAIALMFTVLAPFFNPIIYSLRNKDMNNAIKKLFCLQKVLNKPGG
Sequence of OR6M1 T276K (as listed by the source, stated change not applied): as the sequence (Q8NGM8 whole entry) above, with T276K counted along it
Sequence of OR6T1 N2D (as listed by the source): as the sequence (Q8NGN1 whole entry) above, with N2D counted along it
Sequence of OR6K3 (Homo sapiens) (Q8NGY3 whole entry): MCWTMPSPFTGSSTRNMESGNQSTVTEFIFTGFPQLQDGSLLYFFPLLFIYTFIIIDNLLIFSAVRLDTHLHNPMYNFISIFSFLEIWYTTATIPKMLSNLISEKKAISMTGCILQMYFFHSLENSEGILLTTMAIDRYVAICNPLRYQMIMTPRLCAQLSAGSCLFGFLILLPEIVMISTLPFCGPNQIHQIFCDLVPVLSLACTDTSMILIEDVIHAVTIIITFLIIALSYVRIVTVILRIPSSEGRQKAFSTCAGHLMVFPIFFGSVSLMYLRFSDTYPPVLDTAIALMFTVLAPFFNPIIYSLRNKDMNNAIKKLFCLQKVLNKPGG
Sequence of OR6M1 R224C (as listed by the source, stated change not applied): as the sequence (Q8NGM8 whole entry) above, with R224C counted along it

| Compound | odorant receptor agonist call (OR6C76 (Homo sapiens)) | odorant receptor agonist call (OR6F1 (Homo sapiens)) | odorant receptor agonist call (OR6J1 (Homo sapiens) [1]) | odorant receptor agonist call (OR6K2 (Homo sapiens)) | odorant receptor agonist call (OR6K3 (Homo sapiens)) | odorant receptor agonist call (OR6K6 (Homo sapiens)) | odorant receptor agonist call (OR6M1 (Homo sapiens)) | odorant receptor agonist call (OR6N1 (Homo sapiens)) | odorant receptor agonist call (OR6N2 (Homo sapiens)) | odorant receptor agonist call (OR6P1 (Homo sapiens)) | odorant receptor agonist call (OR6Q1 (Homo sapiens)) | odorant receptor agonist call (OR6S1 (Homo sapiens)) | odorant receptor agonist call (OR6T1 (Homo sapiens)) | odorant receptor agonist call (OR6V1 (Homo sapiens)) | odorant receptor agonist call (OR6J1 (Homo sapiens) [2]) | odorant receptor agonist call (OR6K3) | odorant receptor agonist call (OR6M1 R224C) | odorant receptor agonist call (OR6M1 T276K) | odorant receptor agonist call (OR6S1 T42I V156I) | odorant receptor agonist call (OR6T1 N2D) |
| --- | --- | --- | --- | --- | --- | --- | --- | --- | --- | --- | --- | --- | --- | --- | --- | --- | --- | --- | --- | --- |
| Cc1c([N+](=O)[O-])c(C)c([N+](=O)[O-])c(C(C)(C)C)c1[N+](=O)[O-] | inactive | inactive | inactive | inactive | inactive | inactive | inactive | inactive | inactive | inactive | inactive | inactive | inactive | inactive | – | – | – | – | – | – |
| C=CCOC(=O)Cc1ccccc1 | inactive | inactive | – | inactive | – | inactive | inactive | inactive | inactive | inactive | inactive | inactive | inactive | inactive | inactive | inactive | inactive | inactive | inactive | inactive |
| COc1ccc(C=O)cc1 | – | – | – | – | – | – | – | – | – | active | – | – | – | – | – | – | – | – | – | – |
